697 NFkB inh = lowers PMA/ionomycin-induced NF-kB signal in 697 B cells. inhibition, % at 4 µM. AID 435022. actives 0.33% (n = 330,000). 697 B-cell NF-kB luciferase reporter, 16 h; in the data active = inhibition above about 35%
UPR CHOP act = apoptotic UPR (CHOP) activation; actives 0.34% (n = 330,000); activation, % at 10 µM; CHO-CHOP luciferase reporter, luminescence; percent of tunicamycin response over DMSO baseline; AID 449763;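 active = at 10 µM dose, activation of 40% or more, normalized to positive control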;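 note: 100% = tunicamycin at 10 µg/mL and 0% = DMSO alone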
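Material: CHO-CHOP cells, stable luciferase reporter of PERK-eIF2a-CHOP signalling; quantity: 500 reporter cells seeded per well; buffer or medium: F12 medium containing 10% fetal bovine serum; compound: one dose, 10 µM in 0.5% DMSO; incubation: 6 h compound treatment, 37 °C; measured by: Steady-Glo luciferase luminescence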
Jurkat NFkB inh = lowers PMA/ionomycin-induced NF-kB signal in Jurkat cells. PMA/ionomycin-induced NF-kB luciferase reporter, luminescence. inhibition, % at 4 µM. actives 0.53% (n = 330,000). AID 435003; in the data active = inhibition above about 50%
Gli-Sufu block = Gli-Sufu pathway antagonism. AID 588413. Sufu-KO-LIGHT fibroblasts, Gli luciferase reporter luminescence. actives 0.74% (n = 340,000). inhibition, % at 5 µM;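 active = inhibition above about 55%, limit read from the data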;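 note: 0% = DMSO-treated cells and 100% = wells with medium but no cells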
XBP1 UPR activ = adaptive UPR (XBP1) activation. CHO-XBP1 luciferase reporter, IRE1-XBP1 UPR activation, luminescence; percent of tunicamycin response, DMSO as zero. activation, % at 20 µM. actives 0.33% (n = 330,000). AID 463104;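 active = versus positive control, 20 µM dose yields 30% or more activation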;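 note: 100% = tunicamycin at 10 µg/mL and 0% = DMSO only wells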
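assay system = CHO-XBP1 luciferase reporter cells | amount = 1000 cells/well | buffer or medium = F12 plus 10% FBS | compound dosing = single point, 20 µM final compound, 1% DMSO | incubation = 16-18 h cell attachment at 37 °C, then 6 h compound exposure | detection = Steady-Glo luminescence read | controls = tunicamycin 10 µg/mL and vehicle-only wells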
CHOP inh = CHOP inhibition in unfolded protein response; CHO-K1 CHOP-promoter luciferase, tunicamycin-induced, 15-18 h; inhibition, % at 10 µM; actives 3.8% (n = 220,000);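 active = compounds that reduced the stress-induced luciferase reporter signal by more than about 70% of percent inhibition, limit read from the data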;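 note: 0% = tunicamycin plus vehicle and 100% = wells without tunicamycin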
Active calls of the source: *. Most compounds without a hit are left out; they make up all but 3.9% or so of the library.

What do the screens show for `Cn1c(SCc2c(Cl)cccc2Cl)nc(C(F)(F)F)cc1=O`?
697 NFkB inh: -4.6; UPR CHOP act: 1.1; Jurkat NFkB inh: -1.2; Gli-Sufu block: 1.6; XBP1 UPR activ: 1.9; CHOP inh: 82.2*

How did COc1cc(C(=O)NC2CCCCC2)ccc1OCc1ccc(Cl)cc1Cl do in these assays?
697 NFkB inh: 16.8; UPR CHOP act: 1.7; Jurkat NFkB inh: 14.7; Gli-Sufu block: 3.2; XBP1 UPR activ: 2.4; CHOP inh: 84.8*

Results for O=c1cc(-c2ccccc2)cc(-c2ccccc2)n1O ?
697 NFkB inh: -11.0; UPR CHOP act: 3.1; Jurkat NFkB inh: -5.1; Gli-Sufu block: 13.8; XBP1 UPR activ: -1.8

How did COc1ccc(NC(=O)CC2C(=O)N(c3ccc(Cl)cc3)C(=S)N2CCc2ccncc2)cc1 (centres undefined) do in these assays?
697 NFkB inh: 7.7; UPR CHOP act: 1.6; Jurkat NFkB inh: 2.8; Gli-Sufu block: 10.8; XBP1 UPR activ: -2.4; CHOP inh: 92.6*

How did CCOc1ccc(NCC(=O)Nc2ccc(C)cc2C)cc1 do in these assays?
697 NFkB inh: 4.1; UPR CHOP act: 1.5; Jurkat NFkB inh: 2.0; Gli-Sufu block: -23.4; XBP1 UPR activ: -0.4; CHOP inh: 19.1

Results for Oc1ccccc1-c1nc(/C=C/c2ccccc2)nn1-c1ccccc1 ?
Gli-Sufu block: -3.5; CHOP inh: 31.9

Results for Cc1cc(C)cc(NC(=O)C2CCCN(c3nc(C)cc(C)n3)C2)c1 (centres undefined) ?
697 NFkB inh: 16.6; UPR CHOP act: -1.9; Jurkat NFkB inh: 5.6; Gli-Sufu block: 8.3; XBP1 UPR activ: -1.0; CHOP inh: 70.4*

What do the screens show for `CCOC(=O)CSc1nc2sc3c(c2c(=O)n1-c1ccc(C)cc1)CCN(C)C3`?
697 NFkB inh: -12.9; UPR CHOP act: 1.5; Jurkat NFkB inh: -9.5; Gli-Sufu block: 1.6; XBP1 UPR activ: 0.1

Results for COC(=O)C1=C(C)N(C)C(C)=C(C(=O)OC)C1c1ccc(Cl)cc1 ?
697 NFkB inh: 9.3; UPR CHOP act: -1.3; Jurkat NFkB inh: 12.8; Gli-Sufu block: 4.1; XBP1 UPR activ: -1.6; CHOP inh: 72.5*

How did Cc1ccc2c(c1)C(c1ccncc1)=NNC(c1ccc(C(C)C)cc1)=N2 do in these assays?
CHOP inh: 98.4*

How did CCCOc1ccc(C(F)(F)F)cc1NC(=O)CCc1c(C)noc1C do in these assays?
697 NFkB inh: -20.4; UPR CHOP act: -0.8; Jurkat NFkB inh: 13.9; Gli-Sufu block: 5.7; XBP1 UPR activ: -2.4

Results for CCN1CCN(c2cc(C)c3cc(NC(=O)c4ccc5c(c4)OCO5)ccc3n2)CC1 ?
697 NFkB inh: -1.9; UPR CHOP act: 10.5; Jurkat NFkB inh: -2.6; Gli-Sufu block: -4.9; XBP1 UPR activ: 24.4; CHOP inh: 26.1

Results for O=C(CNCC1CCCCC1)Nc1ccc(OC(F)(F)F)cc1 ?
697 NFkB inh: 16.8; UPR CHOP act: -1.5; Jurkat NFkB inh: -1.8; Gli-Sufu block: 2.2; XBP1 UPR activ: 0.9; CHOP inh: 90.6*

Results for CC(C)(C)OC(=O)[C@H](Cc1ccccc1)NC(=O)c1nc[nH]c1C(=O)NCC(=O)OCc1ccccc1 ?
697 NFkB inh: -3.3; UPR CHOP act: -1.2; Jurkat NFkB inh: -15.5; Gli-Sufu block: -4.2; XBP1 UPR activ: -1.5

How did Cc1ccc(N2CCN(c3ccc(C)cc3)C2c2cccnc2)cc1 do in these assays?
697 NFkB inh: -17.5; UPR CHOP act: 1.0; Jurkat NFkB inh: 1.6; Gli-Sufu block: 9.3; XBP1 UPR activ: -2.9; CHOP inh: 75.8*

What do the screens show for `COc1ccccc1OCC(=O)N1CCCC(Nc2ccc(F)c(F)c2)C1` (centres undefined)?
697 NFkB inh: -0.9; UPR CHOP act: 3.2; Jurkat NFkB inh: 13.2; Gli-Sufu block: 3.6; XBP1 UPR activ: -1.0

Assay outcomes from PubChem.
